Experimental data published in ChEMBL document CHEMBL1131231, “New azole antifungals. 2. Synthesis and antifungal activity of heterocyclecarboxamide derivatives of 3-amino-2-aryl-1-azolyl-2-butanol” (1998).
≈ marks a conversion by molar mass, not a printed value.

Columns and labels:
Candida albicans [1] = experiment: In vivo antifungal activity against murine candidosis model after peroral administration with 1 mg/kg at various time intervals. (percent protection for 100% mortality with fluconazole-treated group.); type: functional; conditions: route oral
Method in brief: (§1)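 Male mice, groups of 10, infected iv with 0.2 mL Candida albicans at (2–8) × 10⁷ cfu/mL. Oral suspension in 1% Tween + 0.2% carboxymethylcellulose in water, given 1, 4 and 24 h post-infection; vehicle controls and a fluconazole group at the same dose. Survival scored on days 1, 2, 3, 5, 7, 9, reported as % surviving on the day untreated, or fluconazole-treated, mortality reached 100%.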

Candida albicans [2] = experiment: In vivo antifungal activity against murine candidosis model after peroral administration with 1 mg/kg at various time intervals. (percent protection for 100% mortality with untreated group); type: functional; conditions: route oral; method in brief: as §1
Mus musculus [3] = experiment: In vivo antifungal activity against murine candidosis model after peroral administration with 1 mg/kg for 5 days.(percent protection for 100% mortality with fluconazole-treated group.); type: functional; conditions: route oral
Method in brief: (§2)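 Second murine systemic Candida albicans model. Mice, n = 10 per group, dosed orally once daily for 5 days after infection. Animals observed for 65 days, with survival rate as read-out and vehicle controls included. Reported as % protection on the day of 100% mortality in the untreated group or in the fluconazole-treated group.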

[4] = In vivo antifungal activity against murine candidosis model after peroral administration with 1 mg/kg for 5 days.(percent protection for 100% mortality with untreated group); type: functional, Mus musculus; conditions: route oral; method in brief: as §2
[5] = The compound was tested in vitro for antifungal activity against 10 yeasts.; type: functional
Method in brief: (§3)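 Agar dilution on Kimmig's agar with 0.5% glycerol; ATCC or clinical isolates, inocula at 10⁵ cfu/mL. Drugs from 800 μg/mL stock in 50% ethanol, 2-fold serial dilutions 80 to 0.03 μg/mL in plates. Incubated 25 °C, 48 h for yeasts, 120 h for filamentous fungi. Value is geometric mean of MICs (μg/mL); >80 taken as 160, ≤0.03 as 0.03.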

[6] = The compound was tested in vitro for antifungal activity against 6 filamentous fungi.; type: functional; method in brief: as §3
Candida albicans [7] = experiment: In vivo antifungal activity against murine candidosis model after peroral administration with 0.5 mg/kg at various time intervals. (percent protection for 100% mortality with untreated group); type: functional; conditions: route oral; method in brief: as §1
Candida albicans [8] = experiment: In vivo antifungal activity against murine candidosis model after peroral administration with 0.5 mg/kg at various time intervals. (percent protection for 100% mortality with fluconazole-treated group.); type: functional; conditions: route oral; method in brief: as §1
Mus musculus [9] = experiment: In vivo antifungal activity against murine candidosis model after peroral administration with 2.5 mg/kg at various time intervals. (percent protection for 100% mortality with fluconazole-treated group.); type: functional; conditions: route oral; method in brief: as §1
Mus musculus [10] = experiment: In vivo antifungal activity against murine candidosis model after peroral administration with 2.5 mg/kg at various time intervals. (percent protection for 100% mortality with untreated group); type: functional; conditions: route oral; method in brief: as §1

Compound	Protection (Candida albicans [1]) [%]	Protection (Candida albicans [2]) [%]	Protection (Mus musculus [3]) [%]	Protection [4] [%]	MIC [5] [µg/mL]	MIC [6] [µg/mL]	Protection (Candida albicans [7]) [%]	Protection (Candida albicans [8]) [%]	Protection (Mus musculus [9]) [%]	Protection (Mus musculus [10]) [%]
C[C@@H](n1cnc2cc(-c3ccc(Cl)cc3)sc2c1=O)[C@](O)(Cn1cncn1)c1ccc(F)cc1F	100	100	100	100	0.2 (≈ 0.389 µM)	2.2 (≈ 4.28 µM)				
CS(=O)(=O)O.Cc1nc(-c2ccc(C#N)cc2)sc1C(=O)N[C@H](C)[C@](O)(Cn1cncn1)c1ccc(F)cc1F			10	100	1.2	4	100	100		
Cc1cc2nnc(C(=O)N[C@H](C)[C@](O)(Cn3cncn3)c3ccc(F)cc3F)c(C)n2n1					10 (≈ 22.6 µM)	> 80			0	0
C[C@@H](c1nc(-c2ccc(C#N)cc2)cs1)[C@](O)(Cn1cncn1)c1ccc(F)cc1F [RAVUCONAZOLE]			0	20	0.3 (≈ 0.686 µM)	0.8 (≈ 1.83 µM)	50	0		
C[C@@H](c1ncncc1F)[C@](O)(Cn1cncn1)c1ccc(F)cc1F [VORICONAZOLE]			0	20	0.6 (≈ 1.72 µM)	0.5 (≈ 1.43 µM)	0	0		
Cc1c(C(=O)N[C@H](C)[C@](O)(Cn2cncn2)c2ccc(F)cc2F)cnn1-c1ccc(F)cc1F	0	0			5.3 (≈ 10.9 µM)	63 (≈ 129 µM)				
Cc1c(C(=O)N[C@H](C)[C@](O)(Cn2cncn2)c2ccc(F)cc2F)cnn1-c1c(Cl)cccc1Cl	0	0			21 (≈ 40.3 µM)	> 80				
C[C@H]([C@](O)(Cn1cncn1)c1ccc(F)cc1F)S(C)(=O)=O [GENACONAZOLE]			20	100	8.7 (≈ 26.3 µM)	25 (≈ 75.5 µM)	100	100		
Cc1cc2ncc(C(=O)N[C@H](C)[C@](O)(Cn3cncn3)c3ccc(F)cc3F)c(C)n2n1	0	20			70 (≈ 159 µM)	> 80				
Cc1nn(C)c2ncc(C(=O)N[C@H](C)[C@](O)(Cn3cncn3)c3ccc(F)cc3F)c(Cl)c12					19 (≈ 39.9 µM)	> 80			0	0
Cc1c(C(=O)N[C@H](C)[C@](O)(Cn2cncn2)c2ccc(F)cc2F)cnn1-c1ccc(OC(F)(F)F)cc1	80	100			2.6 (≈ 4.85 µM)	5.6 (≈ 10.4 µM)				
C[C@@H](n1cnc2cc(-c3ccc(C(=N)NC#N)cc3)sc2c1=O)[C@](O)(Cn1cncn1)c1ccc(F)cc1F	<20	100			2.7 (≈ 4.94 µM)	80 (≈ 146 µM)				
Cc1c(C(=O)N[C@H](C)[C@](O)(Cn2cncn2)c2ccc(F)cc2F)cnc2cc(-c3ccc(Cl)cc3)nn12	0	100			1.4 (≈ 2.6 µM)	6.3 (≈ 11.7 µM)				
C[C@@H](NC(=O)c1cnn(-c2ccc(Cl)cc2)c1C(C)(C)C)[C@](O)(Cn1cncn1)c1ccc(F)cc1F	0	0			4.6 (≈ 8.7 µM)	> 80				
C[C@@H](n1cnc2cc(-c3ccc([N+](=O)[O-])cc3)sc2c1=O)[C@](O)(Cn1cncn1)c1ccc(F)cc1F	90	100			5.9 (≈ 11.2 µM)	> 80				
C[C@@H](n1cnc2cc(-c3ccc(S(C)(=O)=O)cc3)sc2c1=O)[C@](O)(Cn1cncn1)c1ccc(F)cc1F	0	40			2.3 (≈ 4.12 µM)	> 80				

Compound	Protection (Candida albicans [1]) [%]	Protection (Candida albicans [2]) [%]	Protection (Mus musculus [3]) [%]	Protection [4] [%]	MIC [5] [µg/mL]	MIC [6] [µg/mL]	Protection (Candida albicans [7]) [%]	Protection (Candida albicans [8]) [%]	Protection (Mus musculus [9]) [%]	Protection (Mus musculus [10]) [%]
CCCc1c(C(=O)N[C@H](C)[C@](O)(Cn2cncn2)c2ccc(F)cc2F)cnn1-c1ccc(Cl)cc1	0	100			1.9 (≈ 3.69 µM)	36 (≈ 69.9 µM)				
OC(Cn1cncn1)(Cn1cncn1)c1ccc(F)cc1F [FLUCONAZOLE]				100	30 (≈ 98 µM)	> 80	100			
Cc1c(C(=O)N[C@H](C)[C@](O)(Cn2cncn2)c2ccc(F)cc2F)cnn1-c1ccccc1Cl	0	0			11 (≈ 22.6 µM)	> 80				
Cc1c(S(=O)(=O)c2ccc(Cl)cc2)csc1C(=O)N[C@H](C)[C@](O)(Cn1cncn1)c1ccc(F)cc1F	0	70			1.6 (≈ 2.82 µM)	11 (≈ 19.4 µM)				
CSc1ccc(-c2cc3ncn([C@H](C)[C@](O)(Cn4cncn4)c4ccc(F)cc4F)c(=O)c3s2)cc1	0	30			5.5 (≈ 10.5 µM)	> 80				
Cc1nn(-c2ccc(Cl)cc2)c(C)c1C(=O)N[C@H](C)[C@](O)(Cn1cncn1)c1ccc(F)cc1F	20	90			1.5 (≈ 2.99 µM)	8.9 (≈ 17.8 µM)				
CC(C)c1c(C(=O)N[C@H](C)[C@](O)(Cn2cncn2)c2ccc(F)cc2F)cnn1-c1ccc(Cl)cc1	0	60			3.3 (≈ 6.41 µM)	> 80				
C[C@@H](NC(=O)c1cnn(-c2ccc(Cl)cc2)c1N)[C@](O)(Cn1cncn1)c1ccc(F)cc1F	0	80			2.7 (≈ 5.53 µM)	45 (≈ 92.2 µM)				
C[C@@H](n1cnc2cc(-c3ccc(C4=NCCO4)cc3)sc2c1=O)[C@](O)(Cn1cncn1)c1ccc(F)cc1F	20	100			1.9 (≈ 3.46 µM)	> 80				
C[C@@H](NC(=O)c1ccc(-c2cccnc2)s1)[C@](O)(Cn1cncn1)c1ccc(F)cc1F					1.6 (≈ 3.51 µM)	> 80			0	60
C[C@@H](NC(=O)c1cnn(-c2ccc(Cl)cc2)c1C(F)(F)F)[C@](O)(Cn1cncn1)c1ccc(F)cc1F	50	100			1.2 (≈ 2.22 µM)	7.1 (≈ 13.1 µM)				
Cc1c(C(=O)N[C@H](C)[C@](O)(Cn2cncn2)c2ccc(F)cc2F)cnn1-c1ccc(Br)cc1	50	100			2 (≈ 3.76 µM)	13 (≈ 24.5 µM)				
C[C@@H](n1cnc2cc(-c3ccc(C(N)=O)cc3)sc2c1=O)[C@](O)(Cn1cncn1)c1ccc(F)cc1F	20	100			1.3 (≈ 2.49 µM)	45 (≈ 86.1 µM)				
C[C@@H](NC(=O)c1cnn(-c2ccc(C(F)(F)F)cc2)c1C(F)(F)F)[C@](O)(Cn1cncn1)c1ccc(F)cc1F	0	60			1.8 (≈ 3.13 µM)	13 (≈ 22.6 µM)				
CC(=O)ONC(=N)c1ccc(-c2cc3ncn([C@H](C)[C@](O)(Cn4cncn4)c4ccc(F)cc4F)c(=O)c3s2)cc1	0	60			3.7 (≈ 6.38 µM)	36 (≈ 62.1 µM)				
